The source of these data is PMC3828522 (Genes & Development, 2013).

The test system of assay [1] is Sfmbt 4MBT, Ser633 and Ser673 mutated into proline. As to the kind of experiment: GST pull-down and SPR, Sfmbt Ser633/Ser673 to proline mutant. The assay is classed as binding, Drosophila. To be noted: relative to wild type. A digest of the protocol: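 Mutant and wild-type 6xHis-tagged Sfmbt 4MBT expressed in E. coli. GST pull-down: GST-Pho spacer (E. coli, GST column plus gel filtration) on beads with 4MBT, 2 h at 4°C in 50 mM Tris-HCl, 150 mM NaCl, 1 mM DTT; three washes, boiled in Laemmli buffer.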

Assay [2] relates to Scm. As to the kind of experiment: Pho:Scm complex formation in vitro. Type of assay: binding, Drosophila. Particulars: Supplemental Fig. S5C.
In assay [3] the test system is double-stranded Pho DNA-binding site. Put plainly: EMSA, DNA binding. Set-up: species or system Drosophila. Particulars: ^32P end-labeled probe, protein without partner.
Assay [4] concerns Flag-tagged Pho (full-length). Put plainly: Anti-Flag affinity purification of full-length Pho-Flag:Sfmbt complexes. Type of assay: binding, Drosophila. Particulars: coimmunoprecipitation, full-length proteins, baculovirus system. The procedure, abridged: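 Full-length Pho-Flag with wild-type or mutant Sfmbt expressed and purified in a baculovirus system. Cells lysed by three sonication cycles (30 bursts, 30 sec on ice each). Complexes isolated by anti-Flag affinity purification; bound proteins detected by Western blot with the indicated antibodies.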

Assay [5] has as its system endogenous Pho. As to the kind of experiment: Pull-down of Sfmbt-CTAP proteins from embryo nuclear extracts. The assay is classed as binding, Drosophila. To be noted: nuclear extracts of 0- to 12-h-old embryos, IgG sepharose, Western blot.
Assay [6] deals with Ubx misexpression in Sfmbt^1 homozygous cell clones. As to the kind of experiment: Genetic rescue assay, repression of Ubx in Sfmbt^1 homozygous clones. The assay is classed as in vivo, Drosophila. To be noted: imaginal disc.
Assay [7] has as its system PREs of PcG target genes. As to the kind of experiment: ChIP of Sfmbt-CTAP proteins at PREs. Type of assay: in vivo, Drosophila. A digest of the protocol:
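Sfmbt-CTAP transgenes (wild-type, G635K/A638E double mutant, ΔMBT1 truncation) expressed ubiquitously via daughterless-Gal4 in wild-type third instar larvae. Chromatin from imaginal discs and brains; TAP-tagged proteins immunoprecipitated with peroxidase anti-peroxidase via the protein A moiety. Triplicate ChIPs from three independent chromatin preparations per genotype. qPCR read-out given as mean percentage of input precipitated per region, ±SD.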

Numbering of substitutions follows the chain as printed. Names and notes keep the numbering of the source.

B1: Pho: full-length Drosophila Pleiohomeotic, PRE-binding PcG protein (protein, UniProt Q8ST83 1-520, looked up)
chain: MAYERFGIILQSEQYDEDIGNTKVNQKMNEGNHYDLHRKNAFDRIIHSESKKGDNVINYNIHENDKIKAADNIFSSKLKMNPNMSYEMNINCFKNIGYGENQETSKVLTNSLSNNDINTEESGVVDKNSPFLTLGTTILNSNGKSRRWEQKLVHIKTMEGEFSVTMWASGISDDEYSGSDQIVGASDLLKGKEEFGIDGFTSQQNKEYQKMESKFTNAQTLEMPHPISSVQIMDHLIKERGNLSQENNISERILSKTTLSFEEPILLPDSSSIELVNETAAMTINNHRTLSNHTGNTGDLHALPSSVPFRIGLHEGQVNDCLSTISQSTHQDNTDSTGCGEMNLSEVTVSYTNDKKIACPHKGCNKHFRDSSAMRKHLHTHGPRVHVCAECGKAFVESSKLKRHQLVHTGEKPFQCTFEGCGKRFSLDFNLRTHVRIHTGDRPFVCPFDACNKKFAQSTNLKSHILTHAKAKRNTSISGKSGCSNAESNSQSEDTSANYVKVELQDSVTENHVPFVVYAD
modifications: full-length
For the molecule B1, the “binding affinity change, Ser633 and Ser673 to proline” value in assay [1] is “twofold decrease in the binding affinity”. Besides, the “stable complex formation with Scm in vitro” value in assay [2] is given as “fails to form a stable complex”. Further, the “mobility shift / association with DNA” value in assay [3] is reported as “induces a mobility shift”.

B2: Sfmbt^G635K/A638E: full-length Sfmbt with G635K/A638E mutations (protein)
chain: MNPSELRMMWMSSQYNSERITLEDAATLLGHPTVGLSVMEDLSAHQPTLDMNPMMSLMGGDFTGQAAATAAALGVQPGTLIATNSNNLYGFAHMGGLQQQLLQQSAAAAVFQNYAEAMDNDVENGMVGMAMEAVVDDDDQVYGQRDNNFDDNGSELEPKQEIINIDDFVMMNEDNNSYDGTDFMTSSDKDISQSSSSCMAQMPGSLGVPGVEHDLLVPLPDGLLHHKLLGTTLVPAMGTLNGNAFGNIMVSTENTSSKQMQRTYSTAKGANSTATTATCSASTSSALRSQRKTRKIEPVNRPGLVLKTPIAYRGNIDPSVIPIQKDGMAVCKRCGAIGVKHTFYTKSRRFCSMACARGELYSLVLNTKMEGDQATTSSPDPGAGSESADLPGDQQQSQSDIELDLHAAHIKNANYRFRITDQSKITQLNSFGEPMSMGGDAAANNVQMAADETIAALNGGAVGDATAPGSTEEGASTPNSYLSAAPTPKALRLFKDIYPQDDLPQIPKYERLPVPCPQMEKIISIRRRMYDPTHSYDWLPRLSKENFNAAPVTCFPHAPGCEVWDNLGVGMKVEVENTDCDSIEVIQPGQTPTSFWVATILEIKGYKALMSYEGFDTDSHDFWVNLCNAEVHSVKWCETRGKPLIPPRTIEHKYKDWKDFLVGRLSGARTLPSNFYNKINDSLQSRFRLGLNLECVDKDRISQVRLATVTKIVGKRLFLRYFDSDDGFWCHEDSPIIHPVGWATTVGHNLAAPQDYLERMLAGREAMIEVHEDDATIELFKMNFTFDEYYSDGKTNSFVEGMKLEAVDPLNLSSICPATVMAVLKFGYMMIRIDSYQPDASGSDWFCYHEKSPCIFPAGFCSVNNISVTPPNGYDSRTFTWEGYLRDTGAVAAGQHLFHRIIPDHGFEVGMSLECADLMDPRLVCVATVARVVGRLLKVHFDGWTDEYDQWLDCESADIYPVGWCVLVNHKLEGPPRVAHQQAPKPAPKPKIQRKRKPKKGAAGGKTPTDNNTQSVKSRTIALKTTPHLPKLSIKLELKPEHHNAAFYENNQPEEEGDEEDPDADGDGDGSTSHISEQSTTQSSSDLIAGSGSGSGSASLVTLATGSNKTNSSATNNKYIPRLADIDSSEPHLELVPDTWNVYDVSQFLRVNDCTAHCDTFSRNKIDGKRLLQLTKDDIMPLLGMKVGPALKISDLIAQLKCKVNPGRARSHKTNKSPFL
Regarding B2, in assay [4], the “interaction with Flag-tagged Pho” value was “completely failed to interact”.

B3: Sfmbt-CTAP: wild-type Sfmbt with C-terminal tandem affinity purification tag, expressed from transgene (protein)
chain: B2 chain with K635G, E638A
modifications: left off: TAP tag, C-terminal, kept
As to B3, the “coimmunoprecipitation of endogenous Pho” value in assay [5] is “robustly coimmunoprecipitated”. Moreover, the “repression of Ubx in Sfmbt^1 mutant clones” value in assay [6] is “rescues repression of Ubx”.

B4: Sfmbt^G635K/A638E-CTAP: Sfmbt double point mutant with C-terminal TAP tag, expressed from transgene (protein)
chain: B2 chain
modifications: left off: TAP tag, C-terminal, kept
For B4, in assay [5], the “coimmunoprecipitation of endogenous Pho” value is “only poorly coimmunoprecipitated”. Besides, the “reduction of ChIP signals at Ubx PREs” value in assay [7] was “reduced only twofold to threefold”. In addition, in assay [6], the “repression of Ubx in Sfmbt^1 mutant clones” value is “severely compromised repressor activity”.

B5: Sfmbt 4MBT domain: four malignant brain tumor (4MBT) domain of Drosophila Sfmbt (protein, UniProt Q9VK33 532-980, looked up, fragment)
chain: PTHSYDWLPRLSKENFNAAPVTCFPHAPGCEVWDNLGVGMKVEVENTDCDSIEVIQPGQTPTSFWVATILEIKGYKALMSYEGFDTDSHDFWVNLCNAEVHSVGWCATRGKPLIPPRTIEHKYKDWKDFLVGRLSGARTLPSNFYNKINDSLQSRFRLGLNLECVDKDRISQVRLATVTKIVGKRLFLRYFDSDDGFWCHEDSPIIHPVGWATTVGHNLAAPQDYLERMLAGREAMIEVHEDDATIELFKMNFTFDEYYSDGKTNSFVEGMKLEAVDPLNLSSICPATVMAVLKFGYMMIRIDSYQPDASGSDWFCYHEKSPCIFPAGFCSVNNISVTPPNGYDSRTFTWEGYLRDTGAVAAGQHLFHRIIPDHGFEVGMSLECADLMDPRLVCVATVARVVGRLLKVHFDGWTDEYDQWLDCESADIYPVGWCVLVNHKLEGPPRVAH
modifications: 4MBT domain
For the molecule B5, in assay [3], the “mobility shift / association with DNA” value was “fails to stably associate with DNA”.
